Test results reported in ChEMBL document CHEMBL3098051, “Rational design and synthesis of novel dibenzo[b,d]furan-1,2,3-triazole conjugates as potent inhibitors of Mycobacterium tuberculosis” (Eur J Med Chem, 2014).
≈ marks a conversion by molar mass, not a printed value.

How the values were obtained:
[1] = tested on: Mycobacterium tuberculosis; test: Antimycobacterial activity against Mycobacterium tuberculosis H37Rv ATCC 27294 assessed as parasite growth inhibition after 28 days by agar dilution method; assay type: functional; conditions: H37Rv ATCC 27294, 672 h
Outline: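 Inoculum from fresh Middlebrook 7H11 agar slants with OADC supplement, adjusted to 1 mg/mL wet weight in 0.05% Tween 80 saline and diluted to about 10^7 cfu/mL. Suspension was spotted onto 7H11 agar tubes containing 10-fold serial drug dilutions and incubated at 37 °C. Read at 28 days. MIC was the lowest concentration completely inhibiting growth, run in triplicate at pH 7.40.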

HEK-293T = test: Cytotoxicity against HEK293T cells after 72 hrs by MTT assay; assay type: cell-based; conditions: Homo sapiens
Outline: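 Human embryonic kidney 293T cells were exposed to compound for 72 h. Viability was read by cellular conversion of MTT to formazan, and percentage growth of cells was reported.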

[2] = Selectivity index, ratio of IC50 for HEK293T cells to MIC for Mycobacterium tuberculosis H37Rv ATCC 27294; assay type: toxicity, cell-based, HEK-293T; conditions: human, read-out: Selectivity Index
Outline: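 SI was taken as the approximated IC50 in HEK293T cells (72 h MTT) relative to MIC against H37Rv (agar dilution, 28 days). SI above 10 was counted as nontoxic.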

[3] = Cytotoxicity against HEK293T cells at 50 ug/ml after 72 hrs by MTT assay; assay type: cell-based, HEK-293T; conditions: human, read-out: INH

| Compound | MIC [1] [µg/mL] | IC50 (HEK-293T) [µg/mL] | selectivity ratio [2] | cytotoxicity at 72 h, 50 ug/ml [3] [%] |
| --- | --- | --- | --- | --- |
| CC[C@@H](CO)NCCN[C@@H](CC)CO [ETHAMBUTOL] | 3.13 (≈ 15.3 µM) | – | – | – |
| NNC(=O)c1ccncc1 [ISONIAZID] | 0.1 (≈ 0.729 µM) | – | – | – |
| CC(c1ccc([N+](=O)[O-])cc1)n1cc(-c2ccc3oc4ccccc4c3c2)nn1 (centres undefined) | 25 (≈ 65 µM) | > 50 | 2 | 38.9 |
| COc1ccc(Cn2cc(-c3ccc4oc5ccccc5c4c3)nn2)cc1 | 3.12 (≈ 8.78 µM) | 50 (≈ 141 µM) | 16 | 52.7 |
| Brc1cccc(Cn2cc(-c3ccc4oc5ccccc5c4c3)nn2)c1 | 6.25 (≈ 15.5 µM) | > 50 | > 10 | 12 |
| COc1ccc(C(C)n2cc(-c3ccc4oc5ccccc5c4c3)nn2)cc1 (centres undefined) | 3.12 (≈ 8.45 µM) | > 50 | > 16 | 18.9 |
| c1ccc(Cn2cc(-c3ccc4oc5ccccc5c4c3)nn2)cc1 | 50 (≈ 154 µM) | > 50 | 1 | 36.1 |
| Cc1ccc(C(C)n2cc(-c3ccc4oc5ccccc5c4c3)nn2)cc1 (centres undefined) | 3.12 (≈ 8.83 µM) | 50 (≈ 141 µM) | 16 | 43.1 |
| CCOC(=O)Cn1cc(-c2ccc3oc4ccccc4c3c2)nn1 | 1.56 (≈ 4.85 µM) | > 50 | > 25 | 38.8 |
| OCCCCn1cc(-c2ccc3oc4ccccc4c3c2)nn1 | 50 (≈ 163 µM) | > 50 | 1 | 21.9 |
| COc1cccc(Cn2cc(-c3ccc4oc5ccccc5c4c3)nn2)c1 | 0.78 (≈ 2.19 µM) | < 50 | 25 | 62.1 |
| O=[N+]([O-])c1ccc(Cn2cc(-c3ccc4oc5ccccc5c4c3)nn2)cc1 | 50 (≈ 135 µM) | 50 (≈ 135 µM) | 1 | 46.3 |
| CO[C@H]1/C=C/O[C@@]2(C)Oc3c(C)c(O)c4c(O)c(c(/C=N/N5CCN(C)CC5)c(O)c4c3C2=O)NC(=O)/C(C)=C\C=C\[C@H](C)[C@H](O)[C@@H](C)[C@@H](O)[C@@H](C)[C@H](OC(C)=O)[C@@H]1C [RIFAMPIN] | 0.2 (≈ 0.243 µM) | – | – | – |
| CC(c1ccc2oc3ccccc3c2c1)n1cc(-c2ccc3oc4ccccc4c3c2)nn1 (centres undefined) | 50 (≈ 116 µM) | 50 (≈ 116 µM) | 1 | 52.6 |
| Brc1ccc(Cn2cc(-c3ccc4oc5ccccc5c4c3)nn2)cc1 | 0.78 (≈ 1.93 µM) | > 50 | > 25 | 27.8 |
| CC(c1ccc2sc3ccccc3c2c1)n1cc(-c2ccc3oc4ccccc4c3c2)nn1 (centres undefined) | 25 (≈ 56.1 µM) | < 50 | 1 | 61.1 |
| COC(=O)c1ccc(Cn2cc(-c3ccc4oc5ccccc5c4c3)nn2)cc1 | 25 (≈ 65.2 µM) | < 50 | 1 | 58.1 |
